These results are taken from ChEMBL document CHEMBL3352409, “Synthetic reactions with rare taccalonolides reveal the value of C-22,23 epoxidation for microtubule stabilizing potency” (J Med Chem, 2014).

For series [1], the system named is HeLa. Nature of the series: Antiproliferative activity against human HeLa cells by SRB assay. Format: functional, cell-based. The essentials:
(§1)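 SRB assay in HeLa cells, IC50 from concentration-response; three independent experiments, each in triplicate, reported with standard deviation.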
(In general: Sulforhodamine B stains cellular protein and so reports cell mass.)

Series [2] concerns HeLa. Nature of the series: Stabilization of microtubules in interphase human HeLa cells at 4 nM after 18 hrs by immunofluorescence microscopy. Format: cell-based. The essentials:
(§2)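 Interphase HeLa cells exposed to compound or EtOH vehicle for 18 h. Microtubules stained with a β-tubulin antibody and imaged by fluorescence microscopy.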

The target in series [3] is T1, Tubulin (Sus scrofa) (UniProt P02554+P02550). Nature of the series: Binding affinity to purified porcine brain tubulin at 0.7 uM by turbidimetry. Summed up:
(§3)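 Compound added from 100× EtOH stock (1% final EtOH). Polymerization started by shift to 37 °C and followed as turbidity at OD340.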

For series [4], the system named is MDA-MB-231. Nature of the series: Antitumor activity against human MDA-MB-231 cells xenografted in nu/nu mouse assessed as tumor growth inhibition at 0.25 mg/kg, ip on days 0 and 3 measured on day 7. Details: dose 0.25 mg/kg. It is filed as functional, organism-based. The essentials: (§4)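 MDA-MB-231 tumor fragments implanted bilaterally in female nu/nu mice; randomized groups of 5, dosing started at mean tumor size 134 mm3. Compound given ip at 0.25 mg/kg on days 0 and 3, from a 1.25 mg/mL EtOH stock diluted at least 1:10 in 200 µL PBS. Tumor volume and body weight recorded 2-3 times weekly; 10 tumors averaged, with standard error.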
On the technique in general: A xenograft is tissue or cells of one species grown in another, often human tumour cells in immunodeficient mice.

Series [5] deals with MDA-MB-231. Nature of the series: Antitumor activity against human MDA-MB-231 cells xenografted in nu/nu mouse assessed as tumor growth inhibition at 0.25 mg/kg, ip on days 0 and 3 measured after 1 week post final dose. It is filed as functional, organism-based. Details: dose 0.25 mg/kg. Summed up:
as §4

The test system of series [6] is MDA-MB-231. Nature of the series: Antitumor activity against human MDA-MB-231 cells xenografted in nu/nu mouse assessed as tumor growth inhibition at 0.25 mg/kg, ip on days 0 and 3 measured after 17 days. It is filed as functional, organism-based. Details: dose 0.25 mg/kg. Summed up: as §4
In series [7] the test system is Mus musculus. Nature of the series: Toxicity in human MDA-MB-231 cells xenografted nu/nu mouse assessed as weight loss at 0.25 mg/kg, ip on days 0 and 3 measured on day 7. The conditions noted are these: in vivo. Format: organism-based. The arrangement: dose 0.25 mg/kg, route intraperitoneal. The essentials: as §4
For series [8], the system named is Mus musculus. Nature of the series: Toxicity in human MDA-MB-231 cells xenografted nu/nu mouse assessed as weight loss at 0.25 mg/kg, ip on days 0 and 3 measured on day 17. Details: dose 0.25 mg/kg, route intraperitoneal. To be noted: in vivo. It is filed as organism-based. Summed up: as §4
Series [9] concerns Mus musculus. Nature of the series: Toxicity in human MDA-MB-231 cells xenografted nu/nu mouse assessed as mortality at 0.375 mg/kg, ip on days 0 and 3 measured on day 8 to day 11. It is filed as organism-based. The arrangement: dose 0.375 mg/kg, route intraperitoneal. The conditions noted are these: in vivo. The essentials:
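Female nu/nu mice with bilateral MDA-MB-231 tumor fragment implants, groups of 5. Two doses were given on days 0 and 3, starting when mean tumor size was 134 mm3. Stock in 100% EtOH (1.25 mg/mL) was diluted at least 1:10 in 200 µL PBS just before ip injection. Mice were checked daily during dosing, weighed 2-3 times weekly, and scored for lethality after the last dose.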

In series [10] the test system is HeLa. Nature of the series: Antiproliferative activity against human HeLa cells up to 50 uM by SRB assay. It is filed as functional, cell-based. Summed up: as §1
Series [11] has as its system HeLa. Nature of the series: Stabilization of microtubules in interphase human HeLa cells at 10 nM after 18 hrs by immunofluorescence microscopy. Format: cell-based. The essentials:
as §2

For series [12], the target named is T1, Tubulin (Sus scrofa). Nature of the series: Binding affinity to purified porcine brain tubulin at 6 uM by turbidimetry. The essentials: as §3
Series [13] deals with MDA-MB-231. Nature of the series: Antitumor activity against human MDA-MB-231 cells xenografted in nu/nu mouse assessed as tumor growth inhibition at 0.75 mg/kg, ip on days 0, 3 and 7 measured on day 21. Details: dose 0.75 mg/kg. Format: functional, organism-based. Summed up:
(§5)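 MDA-MB-231 fragments implanted bilaterally in female nu/nu mice; groups of 5, dosing started at mean tumor size 134 mm3. Compound given ip on days 0, 3 and 7, from a 1 mg/mL EtOH stock diluted at least 1:10 in 200 µL PBS. Tumor volume and weight measured 2-3 times weekly; 10 tumors averaged, with standard error; mice sacrificed day 21.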

Series [14] deals with Mus musculus. Nature of the series: Toxicity in human MDA-MB-231 cells xenografted nu/nu mouse assessed as weight loss at 0.75 mg/kg, ip on days 0, 3 and 7 measured on day 17. Format: organism-based. Details: dose 0.75 mg/kg, route intraperitoneal. To be noted: in vivo. Summed up:
as §5

Series [15] deals with HeLa. Nature of the series: Ratio of taccalonolide A IC50 to compound IC50 for human HeLa cells by SRB assay. Format: functional.
The test system of series [16] is HeLa. Nature of the series: Ratio of taccalonolide B IC50 to compound IC50 for human HeLa cells by SRB assay. It is filed as functional.
The subject of series [17] is HeLa. Nature of the series: Ratio of taccalonolide AM IC50 to compound IC50 for human HeLa cells by SRB assay. It is filed as functional.

Structures are written as SMILES. Activity calls are given as the source filed them. The rule behind the calls is not given here.

T1 sequence (P02550 whole entry, looked up): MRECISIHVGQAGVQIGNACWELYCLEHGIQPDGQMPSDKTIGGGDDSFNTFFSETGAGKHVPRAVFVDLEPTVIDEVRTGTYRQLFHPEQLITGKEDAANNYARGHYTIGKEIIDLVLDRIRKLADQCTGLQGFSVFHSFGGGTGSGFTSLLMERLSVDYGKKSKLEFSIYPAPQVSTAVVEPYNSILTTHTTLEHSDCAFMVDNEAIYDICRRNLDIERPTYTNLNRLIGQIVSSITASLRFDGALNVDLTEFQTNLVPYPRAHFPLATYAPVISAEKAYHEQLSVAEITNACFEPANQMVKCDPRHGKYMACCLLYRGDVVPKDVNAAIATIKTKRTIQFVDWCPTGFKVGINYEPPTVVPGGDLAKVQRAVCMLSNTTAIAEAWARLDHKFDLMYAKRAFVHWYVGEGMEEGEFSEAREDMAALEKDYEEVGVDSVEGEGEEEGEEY
T1 sequence (P02554 whole entry, looked up): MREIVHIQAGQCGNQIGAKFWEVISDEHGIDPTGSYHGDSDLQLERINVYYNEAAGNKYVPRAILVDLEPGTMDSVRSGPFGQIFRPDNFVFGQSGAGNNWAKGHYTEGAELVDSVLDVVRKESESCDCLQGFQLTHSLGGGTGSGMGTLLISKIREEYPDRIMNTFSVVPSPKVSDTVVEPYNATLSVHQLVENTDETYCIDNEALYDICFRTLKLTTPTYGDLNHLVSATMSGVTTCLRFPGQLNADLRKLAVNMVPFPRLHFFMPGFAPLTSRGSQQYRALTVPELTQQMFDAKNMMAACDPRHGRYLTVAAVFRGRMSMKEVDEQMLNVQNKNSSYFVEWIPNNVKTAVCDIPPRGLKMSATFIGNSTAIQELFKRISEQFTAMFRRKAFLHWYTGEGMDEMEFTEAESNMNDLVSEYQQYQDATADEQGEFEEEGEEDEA

Regarding `CC(=O)O[C@@H]1[C@H]2[C@H]3[C@H]([C@H](OC(C)=O)[C@H](OC(C)=O)[C@]2(C)[C@H]2[C@H](C)[C@@H]4O[C@@]45OC(=O)[C@@](C)(O)[C@]5(C)[C@H]12)[C@@]1(C)[C@@H](OC(C)=O)[C@H]2O[C@H]2C[C@]1(O)C(=O)[C@@H]3O`, the IC50 with HeLa [1] was 0.0172 µM. On the same count and under the same terms, next, `CC(=O)O[C@@H]1[C@H]2[C@@H]3[C@@H](OC(C)=O)C(=O)[C@@]4(O)C[C@@H]5O[C@@H]5[C@H](OC(C)=O)[C@]4(C)[C@H]3C[C@H](OC(C)=O)[C@]2(C)[C@H]2[C@H](C)[C@@H]3O[C@@]34OC(=O)[C@@](C)(O)[C@]4(C)[C@H]12`: 0.0296 µM. `CC(=O)O[C@@H]1[C@H]2[C@@H]3[C@@H](OC(C)=O)C(=O)[C@@]4(O)C[C@@H]5O[C@@H]5[C@H](OC(=O)CC(C)C)[C@]4(C)[C@H]3C[C@H](OC(C)=O)[C@]2(C)[C@H]2[C@H](C)[C@@H]3O[C@@]34OC(=O)[C@@](C)(O)[C@]4(C)[C@H]12` registered an IC50 in the series with HeLa [1] of 0.00045 µM. The result in the series with HeLa [2] and on Tubulin (Sus scrofa) [3] was Active. Moreover, the TGI result in the series with MDA-MB-231 [4], in the series on MDA-MB-231 [5] and in the series with MDA-MB-231 [6] was “Active” throughout. The values for the Activity in the series with Mus musculus [7], with Mus musculus [8] and in the series on Mus musculus [9] were 10%, “Non-toxic” and “Toxic”, respectively. For the compound `CC(=O)O[C@@H]1[C@H]2[C@@H]3C(=O)C(O)=C4C[C@@H]5O[C@@H]5[C@H](OC(C)=O)[C@]4(C)[C@H]3[C@H](OC(C)=O)[C@H](OC(C)=O)[C@]2(C)[C@@H]2[C@@H]1[C@]1(C)C(=C[C@H]2C)OC(=O)[C@@]1(C)O`, the midpoint of inhibition with HeLa [1], the IC50, lay at 3.48 µM. As for `CC(=O)O[C@@H]1[C@H]2[C@@H]3[C@@H](O)C(=O)[C@H]4C[C@@H]5O[C@@H]5[C@H](OC(C)=O)[C@]4(C)[C@H]3C[C@H](OC(C)=O)[C@]2(C)[C@H]2[C@H](C)[C@@H]3O[C@@]34OC(=O)[C@@](C)(O)[C@]4(C)[C@H]12`, the IC50 in the series with HeLa [1] is 0.188 µM.

On to `CC(=O)O[C@H]1C[C@H]2[C@H]([C@@H]3[C@@H](O)[C@@H]4[C@H]([C@H](C)[C@@H]5O[C@@]56OC(=O)[C@@](C)(O)[C@]46C)[C@]31C)[C@@H](O)C(=O)[C@H]1C[C@@H]3O[C@@H]3[C@H](OC(C)=O)[C@@]12C`, for which the IC50 in the series with HeLa [1] was 0.0145 µM.

Turning to `CC(=O)O[C@H]1[C@H]2[C@@H]([C@@H](O)[C@@H](O)[C@H]3C[C@@H]4O[C@@H]4[C@H](OC(C)=O)[C@]23C)[C@@H]2[C@@H](O)[C@@H]3[C@H]([C@H](C)C=C4OC(=O)[C@@](C)(O)[C@@]43C)[C@@]2(C)[C@H]1OC(C)=O`, the result in the series on HeLa [10] was inactive. Turning to `CC(=O)O[C@@H]1[C@H](O)[C@H]2[C@@H]3[C@@H](O)[C@@H]4[C@H]([C@H](C)C=C5OC(=O)[C@@](C)(O)[C@@]54C)[C@@]3(C)[C@@H](OC(C)=O)[C@@H](OC(C)=O)[C@@H]2[C@]2(C)[C@@H]1C[C@@H]1O[C@@H]1[C@@H]2OC(C)=O`, the outcome in the series on HeLa [10] was inactive. `CC(=O)O[C@H]1C[C@H]2[C@H]([C@@H]3[C@@H](O)[C@@H]4[C@H]([C@H](C)[C@@H]5O[C@@]56OC(=O)[C@@](C)(O)[C@]46C)[C@]31C)[C@@H](O)C(=O)[C@H]1C[C@@H]3O[C@@H]3[C@H](OC(=O)CC(C)C)[C@@]12C` displayed an IC50 with HeLa [1] of 0.00088 µM. The outcome in the series with HeLa [11] and at Tubulin (Sus scrofa) [12] was Active. In the series on MDA-MB-231 [13], the outcome was inactive. Further, the Activity entry with Mus musculus [14] is “Non-toxic”. `CC(=O)O[C@@H]1[C@H]2[C@H]3[C@H]([C@H](OC(C)=O)[C@H](OC(C)=O)[C@]2(C)[C@H]2[C@H](C)[C@@H]4O[C@@]45OC(=O)[C@@](C)(O)[C@]5(C)[C@H]12)[C@]1(C)[C@H](C[C@@H]2O[C@@H]2[C@@H]1OC(C)=O)C(=O)[C@@H]3O`: in the series on HeLa [15], the “Ratio IC50” value was determined as 231.

`CC(=O)O[C@H]1[C@H]2[C@H]([C@@H]3[C@@H](O)[C@@H]4[C@H]([C@H](C)[C@@H]5O[C@@]56OC(=O)[C@@](C)(O)[C@]46C)[C@@]3(C)[C@H]1OC(C)=O)[C@@H](O)C(=O)[C@@]1(O)C[C@@H]3O[C@@H]3[C@H](OC(C)=O)[C@]21C` returned an IC50 in the series with HeLa [1] of 0.0084 µM. Consider `CC(=O)O[C@H]1[C@H]2[C@H]([C@@H]3[C@@H](O)[C@@H]4[C@H]([C@H](C)[C@@H]5O[C@@]56OC(=O)[C@@](C)(O)[C@]46C)[C@@]3(C)[C@H]1OC(C)=O)[C@@H](O)C(=O)[C@H]1C[C@@H]3O[C@@H]3[C@H](OC(C)=O)[C@]21C`, for which the “Ratio IC50” value in the series with HeLa [16] worked out at 734.

For the compound `CC(=O)O[C@H]1C[C@H]2[C@H]([C@@H]3[C@@H](O)[C@@H]4[C@H]([C@H](C)C=C5OC(=O)[C@@](C)(O)[C@@]54C)[C@]31C)[C@@H](O)C(=O)[C@H]1C[C@@H]3O[C@@H]3[C@H](OC(=O)CC(C)C)[C@@]12C`, the midpoint of inhibition in the series with HeLa [1], the IC50, lay at 0.047 µM. Further, in the series on HeLa [17], the “Ratio IC50” value is 42. The compound `CC(=O)O[C@H]1C[C@H]2[C@H]([C@@H]3[C@@H](O)[C@@H]4[C@H]([C@H](C)[C@@H]5O[C@@]56OC(=O)[C@@](C)(O)[C@]46C)[C@]31C)[C@@H](O)C(=O)[C@H]1C[C@@H]3O[C@@H]3[C@H](O)[C@@]12C` displayed an IC50 in the series with HeLa [1] of 0.685 µM. For the compound `CC(=O)O[C@@H]1[C@H]2[C@@H]3C(=O)C(O)=C4C[C@@H]5O[C@@H]5[C@H](OC(C)=O)[C@]4(C)[C@H]3[C@H](OC(C)=O)[C@H](OC(C)=O)[C@]2(C)[C@H]2[C@H](C)[C@@H]3O[C@@]34OC(=O)[C@@](C)(O)[C@]4(C)[C@H]12`, the IC50 with HeLa [1] turned out to be 0.82 µM. `CC(=O)O[C@@H]1[C@H]2[C@H]3[C@H]([C@H](OC(C)=O)[C@H](OC(C)=O)[C@]2(C)[C@H]2[C@H](C)[C@@H]4O[C@@]45OC(=O)[C@@](C)(O)[C@]5(C)[C@H]12)[C@@]1(C)[C@@H](OC(C)=O)[C@H]2O[C@H]2C[C@]1(O)C(=O)[C@@H]3OC(C)=O` registered an IC50 in the series on HeLa [1] of 0.0156 µM.

The term IC50 denotes the point on the concentration scale where inhibition reaches its midpoint. The low end stands for higher potency, the high end for lower potency.
